Data set [1] has as its system MEF. Briefly: Inhibition of mTORC2 in serum starved mLST8 knockout MEF cells assessed as reduction IGF1-stimulated AKT phosphorylation at Thr308 residue at 100 to 1000 nM incubated for 20 mins by immunoblot analysis. Format: cell-based. To be noted: Mus musculus, dose 100-1000 nM. An outline of the steps:
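Serum withdrawn 16 h. Inhibitor or vehicle given 30 min before stimulation with 50 ng/ml IGF-1 for 20 min. Lysed in Tris lysis buffer and immunoblotted for Akt Thr308 phosphorylation with ECL detection. Applies to HEK-293 and to wild-type, Rictor, Sin1 or mLST8 knockout MEFs. Three independent experiments.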
In general terms: In western blotting, separated proteins are transferred to a membrane and probed.

In data set [2] the target is Proto-oncogene tyrosine-protein kinase Src (Homo sapiens) (UniProt P12931). Put plainly: Inhibition of recombinant human N-terminal His6-tagged SRC (1 to 536 residues) expressed in baculovirus infected Sf21 cells assessed as remaining activity at 10 uM using KVEKIGEGTYGVVYK as substrate incubated for 30 mins in presence of [gamma-33P]ATP by filter binding assay relative to control.
Chain of Proto-oncogene tyrosine-protein kinase Src (Homo sapiens) (P12931 2-536 limits assumed): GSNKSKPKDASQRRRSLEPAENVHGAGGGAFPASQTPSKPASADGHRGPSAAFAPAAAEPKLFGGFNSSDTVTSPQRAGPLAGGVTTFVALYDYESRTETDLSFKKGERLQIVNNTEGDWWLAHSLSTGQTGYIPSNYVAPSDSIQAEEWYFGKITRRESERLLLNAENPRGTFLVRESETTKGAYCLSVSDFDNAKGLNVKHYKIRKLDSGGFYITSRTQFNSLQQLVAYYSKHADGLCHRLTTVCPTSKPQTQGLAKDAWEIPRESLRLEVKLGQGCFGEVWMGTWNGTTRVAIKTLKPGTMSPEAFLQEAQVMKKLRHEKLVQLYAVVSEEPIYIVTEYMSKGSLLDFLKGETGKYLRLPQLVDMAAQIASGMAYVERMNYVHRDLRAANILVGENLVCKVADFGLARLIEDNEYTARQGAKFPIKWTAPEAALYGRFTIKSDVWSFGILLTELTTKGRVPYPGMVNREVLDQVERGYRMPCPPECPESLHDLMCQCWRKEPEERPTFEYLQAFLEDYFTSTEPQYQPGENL

For data set [3], the target named is Mitogen-activated protein kinase 11 (Homo sapiens) (UniProt Q15759). Briefly: Inhibition of recombinant human N-terminal GST-tagged P38beta (1 to 364 residues) expressed in Escherichia coli assessed as remaining activity at 10 uM using MBP as substrate incubated for 30 mins in presence of [gamma-33P]ATP by filter binding method relative to control. In a few lines: (§1)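 Panel assays were run for 30 min at 21 °C, within the linear range for time and enzyme. […] Results are percent activity remaining relative to compound-free control, averaged from triplicate ± S.D.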
Chain of Mitogen-activated protein kinase 11 (Homo sapiens) (Q15759 whole entry, the tested form may be a part): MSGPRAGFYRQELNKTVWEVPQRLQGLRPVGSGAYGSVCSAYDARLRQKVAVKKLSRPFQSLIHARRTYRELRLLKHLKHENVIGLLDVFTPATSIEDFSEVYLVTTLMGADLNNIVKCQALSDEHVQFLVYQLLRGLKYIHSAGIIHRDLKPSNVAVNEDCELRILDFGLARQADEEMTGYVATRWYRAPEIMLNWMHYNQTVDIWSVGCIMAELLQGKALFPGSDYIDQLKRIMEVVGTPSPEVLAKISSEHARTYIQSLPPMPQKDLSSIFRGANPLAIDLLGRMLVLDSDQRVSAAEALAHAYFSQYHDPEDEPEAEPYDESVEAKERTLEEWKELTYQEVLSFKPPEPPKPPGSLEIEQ

In data set [4] the target is T1, mTORC1 (Homo sapiens) (UniProt P42345+Q8N122+Q9BVC4). The following applies: HEK293, dose 30-1000 nM, time 30.0 min.
The target in data set [5] is Dual specificity mitogen-activated protein kinase kinase 1 (Homo sapiens) (UniProt Q02750). Briefly: Inhibition of recombinant human MKK1 (2 to 393 residues) expressed in Escherichia coli assessed as remaining activity at 10 uM using MBP as substrate incubated for 30 mins in presence of [gamma-33P]ATP by filter binding method relative to control. In a few lines:
(§2)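 Kinase panel run robotically at 21 °C for 30 min, linear in time and enzyme. […] Compound tested at 1 or 10 µM. Activity given as percentage of incubations without compound, mean of triplicates ± S.D.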

The target in data set [6] is cAMP-dependent protein kinase catalytic subunit alpha (Homo sapiens) (UniProt P17612). Briefly: Inhibition of recombinant human N-terminal GST-tagged PKAalpha (2 to 351 residues) expressed in Escherichia coli assessed as remaining activity at 10 uM using Kemptide as substrate incubated for 30 mins in presence of [gamma-33P]ATP by filter binding method relative to control. An outline of the steps:
as §1

Data set [7] deals with T2, mTORC2 (Homo sapiens) (UniProt P42345+Q6R327+Q9BVC4+Q9BPZ7). To be noted: HEK293, dose 30-1000 nM, time 30.0 min.
In data set [8] the target is Eukaryotic elongation factor 2 kinase (Homo sapiens) (UniProt O00418). Put plainly: Inhibition of recombinant human N-terminal GST-tagged EF2K (2 to 725 residues) expressed in Escherichia coli assessed as remaining activity at 10 uM using RKKFGESKTKTKEFL as substrate incubated for 30 mins in presence of [gamma-33P]ATP by filter binding method relative to control. An outline of the steps: as §2
Chain of Eukaryotic elongation factor 2 kinase (Homo sapiens) (O00418 whole entry, the tested form may be a part): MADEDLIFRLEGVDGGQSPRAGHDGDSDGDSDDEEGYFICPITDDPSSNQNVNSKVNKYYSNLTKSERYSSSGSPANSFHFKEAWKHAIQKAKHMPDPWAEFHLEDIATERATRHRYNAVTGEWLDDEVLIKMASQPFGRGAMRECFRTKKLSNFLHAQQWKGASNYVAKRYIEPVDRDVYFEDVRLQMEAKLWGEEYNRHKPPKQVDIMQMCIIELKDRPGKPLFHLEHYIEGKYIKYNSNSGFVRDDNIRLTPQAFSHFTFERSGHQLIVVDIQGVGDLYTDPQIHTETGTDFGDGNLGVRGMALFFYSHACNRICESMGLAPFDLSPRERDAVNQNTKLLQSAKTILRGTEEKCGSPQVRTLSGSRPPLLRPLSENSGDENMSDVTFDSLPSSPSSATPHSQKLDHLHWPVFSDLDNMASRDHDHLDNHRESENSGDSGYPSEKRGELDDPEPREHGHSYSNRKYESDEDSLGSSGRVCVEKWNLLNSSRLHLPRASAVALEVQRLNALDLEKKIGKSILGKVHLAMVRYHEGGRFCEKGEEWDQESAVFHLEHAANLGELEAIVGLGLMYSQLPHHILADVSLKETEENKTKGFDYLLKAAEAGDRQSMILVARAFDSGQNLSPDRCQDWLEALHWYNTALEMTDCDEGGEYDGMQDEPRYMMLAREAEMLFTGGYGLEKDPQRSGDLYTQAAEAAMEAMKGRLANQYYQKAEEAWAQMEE

Data set [9] addresses Mitogen-activated protein kinase 15 (Homo sapiens) (UniProt Q8TD08). Put plainly: Inhibition of recombinant human N-terminal His6-tagged ERK8 (2 to 544 residues) expressed in baculovirus infected Sf21 cells assessed as remaining activity at 10 uM using MBP as substrate incubated for 30 mins in presence of [gamma-33P]ATP by filter binding method relative to control. An outline of the steps:
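Radiometric kinase panel run robotically at room temperature (21 °C) for 30 min, linear in time and enzyme. […] Activity is expressed as percent of control without compound, from triplicate determinations ± S.D.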

Data set [10] addresses Fibroblast growth factor receptor 1 (Homo sapiens) (UniProt P11362). Briefly: Inhibition of recombinant human N-terminal His6-tagged FGFR1 (400 to 820 residues) expressed in baculovirus infected Sf21 cells assessed as remaining activity at 1 uM using Poly(Glu,Tyr) as substrate incubated for 30 mins in presence of [gamma-33P]ATP by filter binding method relative to control. In a few lines:
as §1

The target of data set [11] is T1, mTORC1 (Homo sapiens). To be noted: HEK293, dose 30.0 nM, time 30.0 min.
Data set [12] addresses Mitogen-activated protein kinase; ERK1/ERK2 (Homo sapiens) (UniProt P27361+P28482). Put plainly: Inhibition of ERK1/2 in serum starved/PMA-stimulated HEK293 cells assessed as reduction in RSK phosphorylation at S380 residues at 1 uM incubated for 30 mins by immunoblot analysis. Format: cell-based.
The target in data set [13] is Tyrosine-protein kinase SYK (Homo sapiens) (UniProt P43405). Put plainly: Inhibition of recombinant human N-terminal His6-tagged SYK (1 to 635 residues) expressed in baculovirus infected Sf21 cells assessed as remaining activity at 1 uM using Poly (Glu,Tyr) as substrate incubated for 30 mins in presence of [gamma-33P]ATP by filter binding assay relative to control.

The target in data set [14] is Mitogen-activated protein kinase 9 (Homo sapiens) (UniProt P45984). Briefly: Inhibition of recombinant human N-terminal His6-tagged JNK2alpha2 (1 to 424 residues) expressed in baculovirus infected Sf21 cells assessed as remaining activity at 1 uM using ATF2 as substrate incubated for 30 mins in presence of [gamma-33P]ATP by filter binding method relative to control.
Chain of Mitogen-activated protein kinase 9 (Homo sapiens) (P45984 whole entry, looked up, the tested form may be a part): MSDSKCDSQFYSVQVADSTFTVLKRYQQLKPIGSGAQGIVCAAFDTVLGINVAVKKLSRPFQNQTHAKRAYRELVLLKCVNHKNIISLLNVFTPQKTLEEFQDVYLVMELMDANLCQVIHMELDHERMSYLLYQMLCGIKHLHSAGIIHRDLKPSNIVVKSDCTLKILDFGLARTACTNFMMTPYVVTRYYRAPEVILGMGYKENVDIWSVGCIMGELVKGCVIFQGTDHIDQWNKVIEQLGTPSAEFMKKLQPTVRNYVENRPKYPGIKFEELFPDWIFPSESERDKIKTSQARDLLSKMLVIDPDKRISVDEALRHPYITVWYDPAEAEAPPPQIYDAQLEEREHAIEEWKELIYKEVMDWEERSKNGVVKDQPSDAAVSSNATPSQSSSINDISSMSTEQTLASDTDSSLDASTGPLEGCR

The target in data set [15] is Inhibitor of nuclear factor kappa-B kinase subunit beta (Homo sapiens) (UniProt O14920). Briefly: Inhibition of recombinant human N-terminal His6-tagged IKKbeta (1 to 736 residues) expressed in baculovirus infected Sf21 cells assessed as remaining activity at 10 uM using LDDRHDSGLDSMKDEEY as substrate incubated for 30 mins in presence of [gamma-33P]ATP by filter binding method relative to control. In a few lines: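 Profiling-centre panel assay performed robotically at 21 °C for 30 min, linear with time and enzyme. […] Values are percent of compound-free control activity, the mean of triplicates ± S.D.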
Chain of Inhibitor of nuclear factor kappa-B kinase subunit beta (Homo sapiens) (O14920 whole entry, the tested form may be a part): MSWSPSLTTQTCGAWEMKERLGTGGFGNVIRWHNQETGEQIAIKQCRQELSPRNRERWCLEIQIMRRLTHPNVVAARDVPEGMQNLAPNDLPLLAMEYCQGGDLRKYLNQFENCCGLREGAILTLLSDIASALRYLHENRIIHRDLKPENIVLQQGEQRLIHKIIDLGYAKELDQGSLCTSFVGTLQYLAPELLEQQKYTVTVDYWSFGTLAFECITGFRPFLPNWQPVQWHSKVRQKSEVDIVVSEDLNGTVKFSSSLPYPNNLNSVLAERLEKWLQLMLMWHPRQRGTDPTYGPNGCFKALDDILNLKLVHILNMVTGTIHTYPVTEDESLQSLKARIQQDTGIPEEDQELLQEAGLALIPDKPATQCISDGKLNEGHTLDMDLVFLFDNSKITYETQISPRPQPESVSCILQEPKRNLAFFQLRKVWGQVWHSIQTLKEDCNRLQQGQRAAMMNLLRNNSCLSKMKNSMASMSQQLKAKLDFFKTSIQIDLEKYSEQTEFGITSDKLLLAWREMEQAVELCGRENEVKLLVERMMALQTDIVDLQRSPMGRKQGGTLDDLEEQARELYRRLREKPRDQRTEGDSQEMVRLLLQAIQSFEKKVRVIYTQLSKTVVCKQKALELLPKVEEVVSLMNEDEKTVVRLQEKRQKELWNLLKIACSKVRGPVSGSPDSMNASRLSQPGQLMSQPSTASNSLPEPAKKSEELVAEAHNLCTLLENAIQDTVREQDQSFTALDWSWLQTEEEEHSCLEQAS

Data set [16] deals with T2, mTORC2 (Homo sapiens). To be noted: HEK293, dose 30-1000 nM, time 30.0 min. This is another data set of the same source.
In data set [17] the test system is MEF. Briefly: Induction of cell cycle arrest in mLST8 knockout MEF cells assessed as accumulation at G1 phase at 3 uM incubated for 1 to 3 days by propidium iodide staining based flow cytometric analysis (reference value: 22.2 +/- 0.59%). Format: toxicity. The following applies: mouse, time 1-3 day. In general terms: Flow cytometry measures light scatter and fluorescence of single cells or particles in a stream.

The target in data set [18] is T1, mTORC1 (Homo sapiens). The following applies: HEK293, dose 300.0 nM, time 30.0 min.

Molecules are shown by their SMILES. Active and inactive are the calls of the source. The rule behind the calls is not given here.

Chain of Dual specificity mitogen-activated protein kinase kinase 1 (Homo sapiens) (Q02750 whole entry, the tested form may be a part): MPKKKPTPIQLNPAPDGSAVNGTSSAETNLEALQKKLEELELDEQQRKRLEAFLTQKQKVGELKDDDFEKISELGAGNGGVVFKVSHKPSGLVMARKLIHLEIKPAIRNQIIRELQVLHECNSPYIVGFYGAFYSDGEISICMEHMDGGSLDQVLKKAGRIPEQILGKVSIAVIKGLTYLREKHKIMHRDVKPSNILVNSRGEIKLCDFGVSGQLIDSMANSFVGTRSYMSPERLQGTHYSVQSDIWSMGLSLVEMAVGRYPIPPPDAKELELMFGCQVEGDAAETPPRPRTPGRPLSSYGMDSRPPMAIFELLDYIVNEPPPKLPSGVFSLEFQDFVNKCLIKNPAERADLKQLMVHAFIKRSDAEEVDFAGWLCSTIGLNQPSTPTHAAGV
Chain of Fibroblast growth factor receptor 1 (Homo sapiens) (P11362 22-822 limits assumed): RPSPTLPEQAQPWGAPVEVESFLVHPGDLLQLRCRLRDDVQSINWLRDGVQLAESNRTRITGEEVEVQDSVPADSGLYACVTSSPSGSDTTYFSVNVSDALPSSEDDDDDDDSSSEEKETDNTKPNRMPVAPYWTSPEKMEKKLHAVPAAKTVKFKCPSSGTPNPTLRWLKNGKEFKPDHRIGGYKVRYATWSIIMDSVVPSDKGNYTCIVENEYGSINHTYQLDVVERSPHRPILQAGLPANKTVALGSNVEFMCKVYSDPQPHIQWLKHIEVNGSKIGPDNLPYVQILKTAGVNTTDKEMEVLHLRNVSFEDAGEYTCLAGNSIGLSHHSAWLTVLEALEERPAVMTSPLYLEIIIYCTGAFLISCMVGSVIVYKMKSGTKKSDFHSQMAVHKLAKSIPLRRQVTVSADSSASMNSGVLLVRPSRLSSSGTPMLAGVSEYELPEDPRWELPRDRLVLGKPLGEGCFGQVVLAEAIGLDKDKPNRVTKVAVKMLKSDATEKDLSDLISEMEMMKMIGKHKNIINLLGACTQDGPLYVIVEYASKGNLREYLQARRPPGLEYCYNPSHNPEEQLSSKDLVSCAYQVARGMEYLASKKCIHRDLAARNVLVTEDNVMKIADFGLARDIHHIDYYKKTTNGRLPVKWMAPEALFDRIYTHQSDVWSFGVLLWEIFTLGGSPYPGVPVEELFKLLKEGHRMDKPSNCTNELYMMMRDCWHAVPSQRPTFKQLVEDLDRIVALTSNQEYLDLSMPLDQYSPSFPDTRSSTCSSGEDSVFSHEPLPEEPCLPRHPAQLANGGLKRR
Chain of Mitogen-activated protein kinase; ERK1/ERK2 (Homo sapiens) (P27361 whole entry, looked up, the tested form may be a part): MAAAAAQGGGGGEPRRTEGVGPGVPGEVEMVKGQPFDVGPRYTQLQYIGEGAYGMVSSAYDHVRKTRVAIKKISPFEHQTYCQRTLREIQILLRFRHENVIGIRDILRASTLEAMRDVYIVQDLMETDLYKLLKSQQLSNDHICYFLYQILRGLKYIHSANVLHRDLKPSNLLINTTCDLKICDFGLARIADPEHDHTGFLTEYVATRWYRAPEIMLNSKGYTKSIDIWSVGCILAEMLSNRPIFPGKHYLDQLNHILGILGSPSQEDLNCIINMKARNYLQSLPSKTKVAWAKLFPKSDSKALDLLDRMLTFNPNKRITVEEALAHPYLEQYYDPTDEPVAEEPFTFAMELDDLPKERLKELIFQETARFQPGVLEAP
Chain of Mitogen-activated protein kinase; ERK1/ERK2 (Homo sapiens) (P28482 whole entry, looked up, the tested form may be a part): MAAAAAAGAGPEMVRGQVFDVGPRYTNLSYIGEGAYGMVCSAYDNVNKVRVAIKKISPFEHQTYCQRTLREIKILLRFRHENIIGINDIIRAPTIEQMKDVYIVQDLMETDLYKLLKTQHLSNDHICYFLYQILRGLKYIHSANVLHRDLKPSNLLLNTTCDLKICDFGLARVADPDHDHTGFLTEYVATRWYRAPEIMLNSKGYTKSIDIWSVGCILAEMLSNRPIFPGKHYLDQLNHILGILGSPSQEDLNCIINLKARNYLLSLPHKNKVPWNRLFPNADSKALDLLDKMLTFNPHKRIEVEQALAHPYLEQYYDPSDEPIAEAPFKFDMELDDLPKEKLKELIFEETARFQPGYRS

What is called inhibition is the share of the control response that was lost under treatment. For `COc1ccc(-c2ccc3c(N4CCOCC4)nc(N4C[C@@H](C)O[C@@H](C)C4)nc3n2)cc1CO` [Ku-0063794], the inhibition result in the data set on MEF [1], on mTORC2 (Homo sapiens) [7] and at mTORC2 (Homo sapiens) [16] was “Active” each time. For the same compound, the Activity was found to be 86% in data set [2]; 83% in [3]; 43% in data set [5]; 85% in data set [6]; 108% in data set [8]; 92% in [9]. Moreover, the Activity in data set [10] came out at 102%; in data set [13], 88%; in data set [14], 101%; in data set [15], 89%; in the data set with MEF [17], 47.3%. Moreover, the figures for the inhibition result at mTORC1 (Homo sapiens) [4], on mTORC1 (Homo sapiens) [11] and at mTORC1 (Homo sapiens) [18] were “Dose-Dependent Effect”, 90% and 90%, respectively. Besides, the inhibition entry in data set [12] is “inactive”.

(Values after ChEMBL document CHEMBL5678799 (Biochem J, 2009).)
